44 sequences from the EternaBench riboswitch data can be followed below.

The test system of this series is MS2 coat protein. Nature of the series: apparent Kd, MS2 coat protein; higher = weaker binding; RNA-MaP array; tryptophan 2.4 mM where present. The procedure, abridged: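 Binding was read on Illumina sequencing-chip clusters where stalled E. coli RNA polymerase had transcribed each design. A titration of SNAP-549-labelled MS2 coat protein began at 0.7 or 1.5 nM and doubled to 3 µM, once without ligand and once with constant ligand, in 100 mM Tris-HCl pH 7.5, 80 mM KCl, 4 mM MgCl2, BSA, DTT, yeast tRNA and Tween-20. The apparent Kd is the median of filtered per-cluster binding-curve fits, based on green signal normalised to red-channel RNA signal and control-cluster median Fmax.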

[1] abbreviates: designed as: ON switch for tryptophan, no ligand.
The mark [2] stands for this setting: ligand present: tryptophan, designed as: ON switch for tryptophan.
Setting [3] is: designed as: OFF switch for tryptophan, no ligand.
Setting [4] is: ligand present: tryptophan, designed as: OFF switch for tryptophan.

Turning to “AGCCGGAUUACGGCCGCCACUGUAGACGUGACGAAAGUCGCGUCAACAUGAGGAUCACCCAUGUACAGGACCGGGUGGUCGGGCG”, the “apparent Kd” value by setting is: under setting [1], 161 nM; under setting [2], 27.5 nM.

As for “UUAUGCAGGUCGGCCGCCACUACACACAUGAGGAUCACCCAUGUAGUUACUGGGUGAAGUGGCAGUAGGACCGGGACCUGCAUAC”, the “apparent Kd” value by setting is: under setting [1], 553 nM; under setting [2], 316 nM.

For “CAAAAUAUAACGGCCGCCACUUACUCAUGAGGUAACAACAUGAGGAUCACCCAUGUUUGAGGAUCAAGGACCGGGUUAUAUUUUG”, the “apparent Kd” value is 30.7 nM under setting [1] and 17 nM under setting [2].

“UCGUUUUAGUCGGCCGCCACUGUGAGCAUGGUUAACAUGAGGAUCACCCAUGUCCCGUACUAUAACAGGACCGGGACGUAGUUGC”: the “apparent Kd” value worked out at 93 nM under setting [1] and 22.8 nM under setting [2].

For the sequence “AGAUGAGUCACGGCCGCCACUCACUACAGGUUCACCCUUGGUUAACAUGAGGAUCACCCAUGUGGGAGGACCGGGUGAUGAGCAU”, the “apparent Kd” value under setting [3] amounted to 19.9 nM and the “apparent Kd” value under setting [4] came to 25.1 nM.

For “AUUAAGGAUAUGUAGACGGCGGAGAAGAGACGAGGACCGGUACGGCCGCCACUCGUGUUAGUUAACAUGAGGAUCACCCAUGUAA”, the “apparent Kd” value reads like this: under setting [1], 49.7 nM; under setting [2], 22 nM.

Consider “CAUCCUAGUACAUGAGGAUCACCCAUGUAUCGAGGACCGGUACGGCCGCCACUCGAAUGGCGGAUCGUUAAUCCUCUAGGAUGGA”, for which the “apparent Kd” value was determined as 10 nM under setting [3] and 13.5 nM under setting [4].

For “CUACAUUUGUAGAAACCGGUCAACAAUAAUCGAGGACCGGUACGGCCGCCACUCGAUGUGAAAUCACAUGAGGAUCACCCAUGUA”, the “apparent Kd” value under setting [1] is 18 nM and the “apparent Kd” value under setting [2] amounted to 18.1 nM.

For the sequence “AUUCAUGGAAACAUGACAUAGGGAUCUAUCCGAGGACCGGUACGGCCGCCACUCGCGUGGAGGCACAUGAGGAUCACCCAUGUUA”, the “apparent Kd” value is, setting by setting: under setting [1], 278 nM; under setting [2], 432 nM.

For the sequence “AUUGUGAAGUCGGCCGCCACUGCAUAGUUUAACCUCUUUUAACAUGAGGAUCACCCAUGUAAUGACAGGACCGGGACAAUAGUAA”, the “apparent Kd” value was 51.5 nM under setting [1] and 59.9 nM under setting [2].

As to “AUUCAUGGAAACAUGACAUAGGGAUCCGGUCGAGGACCGGUACGGCCGCCACUCGUUUGGAGGCACAUGAGGAUCACCCAUGUUA”, the “apparent Kd” value under setting [1] was 82 nM and the “apparent Kd” value under setting [2] worked out at 67.5 nM.

In the case of “AAGACCAGGAGGUGAUCCUAACUGGUCCAACGAGGACCGGUACGGCCGCCACUCGAAUAAACAUGAGGAUCACCCAUGUAAUAAU”, the “apparent Kd” value is, setting by setting: under setting [1], 98.1 nM; under setting [2], 225 nM.

On to “AGAGCAUUGACGGCCGCCACUCAUGUCACAUGAGGAUCACCCAUGUGAUGGGUGAUAGCCCGGUCGAGGACCGGGUCAAUGCUCA”, for which the “apparent Kd” value runs as follows: under setting [1], 17.2 nM; under setting [2], 18 nM.

“AAAUAAUAUUAAUUAAUUAUAUUAUUCUGACGAGGACCGGUACGGCCGCCACUCGGCCCAUGGUACAUGAGGAUCACCCAUGUCU”: the “apparent Kd” value runs as follows: under setting [1], 17.6 nM; under setting [2], 13.6 nM.

Regarding “AAUAAUAAGGCGGCCGCCACUACACAUGAGGAUCACCCAUGUCUCGCGGGCUUGCGUUGGGAUUGUAGGACCGGGCCAAUAAUAA”, the “apparent Kd” value worked out at 26.7 nM under setting [3] and 20.3 nM under setting [4].

Regarding “ACAUGAGGAUCACCCAUGUGCAUGAUGAUCCGAGGACCGGUACGGCCGCCACUCGUCAUGAUGAUCUUUCAUGUUUGUCGCGCGC”, the “apparent Kd” value amounted to 329 nM under setting [1] and 429 nM under setting [2].

As to “GAUCGAAAUAACGUCUAGGAAAACUAGACGCGAGGACCGGUACGGCCGCCACUCGGGUGGCACAUGAGGAUCACCCAUGUAGAUC”, the “apparent Kd” value amounted to 78.7 nM under setting [3] and 105 nM under setting [4].

As to “GGCGCUGCGUCGGCCGCCACUAGUGGGUAAUGGGUGUACAUGAGGAUCACCCAUGUAUUUUGGCCUAGGACCGGGACGUGGCGCC”, the “apparent Kd” value by setting is: under setting [3], 453 nM; under setting [4], 503 nM.

With “CUAUAAGUACCGGUCCUCAGAUCCUCAUGACGAGGACCGGUACGGCCGCCACUCGAAACAUGAGGAUCACCCAUGUAAUAAUAAU”, the “apparent Kd” value reads like this: under setting [3], 18.3 nM; under setting [4], 18.6 nM.

“GGUUACUCUACGGCCGCCACUGAUUAUUUAUAAUCCUGUACAUAAACAUGAGGAUCACCCAUGUACAGGACCGGGUAGUGUAACC”: the “apparent Kd” value is, setting by setting: under setting [1], 33.8 nM; under setting [2], 29.4 nM.

Consider “CUCAUCCACGCGGCCGCCACUAUAUUGUGGUGCGUAUGUGUCGUAAUACAUGAGGAUCACCCAUGUAGGACCGGGCGUGGAUGAG”, for which the “apparent Kd” value is, setting by setting: under setting [3], 10.8 nM; under setting [4], 20.4 nM.

With “GUAGCGACGGCGGCCGCCACUCACAGGUGAGGGUAGACCAACCUUCACAUGAGGAUCACCCAUGUGAGGACCGGGCUGUCGCUAC”, the “apparent Kd” value runs as follows: under setting [3], 90.9 nM; under setting [4], 146 nM.

On to “GGAUAGGACACGGCCGCCACUGCGCUAGGAUACUAGAACAUUUCCUCACAUGAGGAUCACCCAUGUAGGACCGGGUGUCCUAUCG”, for which the “apparent Kd” value by setting is: under setting [3], 49.6 nM; under setting [4], 152 nM.

With “GGCCAUGGAAACAUGGCGGCGGCGUAUGCGCGAGGACCGGUACGGCCGCCACUCGGGCGACAUGAGGAUCACCCAUGUUCCUCAU”, the “apparent Kd” value amounted to 182 nM under setting [3] and 478 nM under setting [4].

With “UGUACCAUGUCGGCCGCCACUCAUGAUAAACAUGAGGAUCACCCAUGUGGCGUCAAAGACGCUAUGAGGACCGGGACAUGGUACU”, the “apparent Kd” value by setting is: under setting [1], 13.2 nM; under setting [2], 10.6 nM.

With “ACAUGAGCAUCAGCCAUGUGUAUGACAUGACGAGGACCGGUACGGCCGCCACUCGACAUGAGGAUCACCCAUGUUGAGGAUCACA”, the “apparent Kd” value under setting [3] was determined as 10.9 nM and the “apparent Kd” value under setting [4] is 14.7 nM.

In the case of “GGCACAUAGUCGGCCGCCACUAGUGGGAAAUGGGAGAACAUGAGGAUCACCCAUGUAUUAUAGCCUAGGACCGGGACUAUGUGCC”, the “apparent Kd” value runs as follows: under setting [3], 74.8 nM; under setting [4], 105 nM.

For the sequence “UAAUCCGGUCCUCGAUAGGUGAUCCUCUAACGAGGACCGGUACGGCCGCCACUCGAUAACAUGAGGAUCACCCAUGUAAUAAUAA”, the “apparent Kd” value was found to be 44 nM under setting [3] and 33.8 nM under setting [4].

As to “AGCAACAAGUCGGCCGCCACUCAUUUAACAUGAGGAUCACCCAUGUGAAUAACAUGGUUGUAAUAGAGGACCGGGACAGUUGCAU”, the “apparent Kd” value by setting is: under setting [1], 119 nM; under setting [2], 574 nM.

In the case of “UUAUAAGUACCGGUCCUCAGAUCCUCAUGACGAGGACCGGUACGGCCGCCACUCGAAACAUGAGGAUCACCCAUGUAAUAAUACU”, the “apparent Kd” value by setting is: under setting [3], 26.4 nM; under setting [4], 20.2 nM.

As to “AUACAUGAGGAUCACCCAUGUGAUGGCCGGCGAGGACCGGUACGGCCGCCACUCGUGAUCCGUCCUGAGAGCAAAGCCCUCAGCA”, the “apparent Kd” value is, setting by setting: under setting [1], 124 nM; under setting [2], 171 nM.

For “UUCUACGACGAUCUGGGAAAACCAGAUCGACGAGGACCGGUACGGCCGCCACUCGUGUUUCUUUAACAUGAGGAUCACCCAUGUA”, the “apparent Kd” value is, setting by setting: under setting [1], 20.5 nM; under setting [2], 14.5 nM.

Turning to “GCAUCCUAGUCGGCCGCCACUACAACAUGAGGAUCACCCAUGUGUGGGAGAUCCGUCCUACGAAGUAGGACCGGGACUAGGAUGC”, the “apparent Kd” value reads like this: under setting [1], 272 nM; under setting [2], 444 nM.

“CCUCAUGAACAUGAGGAUCACCCAUGUACACGAGGACCGGUACGGCCGCCACUCGAAUAAGCUAAAUAUAAAUAAUAAUAAUAGC”: the “apparent Kd” value by setting is: under setting [3], 16.9 nM; under setting [4], 37.6 nM.

For “GGUUACUCUACGGCCGCCACUGUUAAAUAAUAAACCUGUACAUAAACAUGAGGAUCACCCAUGUACAGGACCGGGUAGUGUAACC”, the “apparent Kd” value under setting [1] came to 32.1 nM and the “apparent Kd” value under setting [2] was 16.1 nM.

Take “CUAAAUAUAUCGGCCGCCACUUACUCAUGAGGUAACAACAUGAGGAUCACCCAUGUUUGAGGAUCAAGGACCGGGAUAUAUUUAG”: the “apparent Kd” value by setting is: under setting [1], 27.8 nM; under setting [2], 19 nM.

In the case of “GAUAUAUAGGCGGCCGCCACUGAUUUUCAUAUAUAUAUAACAUGAGGAUCACCCAUGUAGAUAUACAGGACCGGGCCUAUAUAUU”, the “apparent Kd” value by setting is: under setting [1], 14.5 nM; under setting [2], 13.4 nM.

Take “UGUCAGCGAAAGUUGACAUGUCUUACCGGUCGAGGACCGGUACGGCCGCCACUCGAUCUCUCGCACAUGAGGAUCACCCAUGUCG”: the “apparent Kd” value by setting is: under setting [1], 12.7 nM; under setting [2], 11.2 nM.

Turning to “UGUAUUGGAAACAGUACUAGUGAUCCGGUCCGAGGACCGGUACGGCCGCCACUCGAAAUUAAUAAACAUGAGGAUCACCCAUGUA”, the “apparent Kd” value under setting [3] was 14.8 nM and the “apparent Kd” value under setting [4] came out at 34.2 nM.

In the case of “AUAACGAGUGGUGGAUAAUCCUCAUGUAAACGAGGACCGGUACGGCCGCCACUCGAUAACAUGAGGAUCACCCAUGUAAUAAUAA”, the “apparent Kd” value was found to be 13.2 nM under setting [3] and 10.3 nM under setting [4].

Consider “AAUGUAUGGCACAUGAGGAUCACCCAUGUGCGAGGACCGGUACGGCCGCCACUCGGUCCUGGGAACUUAUUACUAUACAUUAAUG”, for which the “apparent Kd” value is, setting by setting: under setting [3], 11.9 nM; under setting [4], 23.3 nM.

With “GGGUACAUCGCGGCCGCCACUUAUGUAAAUACAUGAGGAUCACCCAUGUCGAUGGAGACAUCGGAAAGGACCGGGUGAUGUACCG”, the “apparent Kd” value stood at 198 nM under setting [1] and 47.5 nM under setting [2].

“AUGUACAUGACGGCCGCCACUACACUGAAAGUGGUCCAGAACAUGAGGAUCACCCAUGUAUCAAGUAGGACCGGGUCAUGUACAU”: the “apparent Kd” value under setting [3] turned out to be 361 nM and the “apparent Kd” value under setting [4] was found to be 380 nM.

For “AAUGUAUUCCACAUGAGGAUCACCCAUGUGCGAGGACCGGUACGGCCGCCACUCGGUGUUGGGAUCUGUUCUGAAUACAUUAAUG”, the “apparent Kd” value is, setting by setting: under setting [3], 29 nM; under setting [4], 114 nM.
